HSP90 refold inh – blocks HSP90-mediated luciferase refolding in reticulocyte lysate; Rabbit reticulocyte lysate, luciferase refolding luminescence, 3 h; inhibition, % at 5.6 µM; 290,000 compounds, 0.91% hits;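 active means inhibition above the screen-wide mean plus 3 SD, computed separately per campaign, cut at about 16% in these data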;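 further: inhibitors lower the luminescence because luciferase stays unfolded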
Hsp70 act – transcriptional activators of Hsp70. HeLa Hsp70 promoter luciferase reporter, luminescence; scaled: vehicle 0, proteasome-inhibitor control 100%. activation, % at 10 µM. 200,000 compounds, 0.04% hits. AID 1203;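 active means activation above the mean across all tested compounds plus 3 SD, cutoff set per campaign, cut at about 5.5% in these data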
HKDC1 inh – blocks human hexokinase HKDC1 activity; recombinant HKDC1, G6PDH/diaphorase resazurin coupled fluorescence; inhibition, % at 20 µM; 340,000 compounds, 0.16% hits;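 active means inhibition above about 35% when tested at 20 µM, limit read from the data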
Target sequence (Q2TB90 whole entry, looked up): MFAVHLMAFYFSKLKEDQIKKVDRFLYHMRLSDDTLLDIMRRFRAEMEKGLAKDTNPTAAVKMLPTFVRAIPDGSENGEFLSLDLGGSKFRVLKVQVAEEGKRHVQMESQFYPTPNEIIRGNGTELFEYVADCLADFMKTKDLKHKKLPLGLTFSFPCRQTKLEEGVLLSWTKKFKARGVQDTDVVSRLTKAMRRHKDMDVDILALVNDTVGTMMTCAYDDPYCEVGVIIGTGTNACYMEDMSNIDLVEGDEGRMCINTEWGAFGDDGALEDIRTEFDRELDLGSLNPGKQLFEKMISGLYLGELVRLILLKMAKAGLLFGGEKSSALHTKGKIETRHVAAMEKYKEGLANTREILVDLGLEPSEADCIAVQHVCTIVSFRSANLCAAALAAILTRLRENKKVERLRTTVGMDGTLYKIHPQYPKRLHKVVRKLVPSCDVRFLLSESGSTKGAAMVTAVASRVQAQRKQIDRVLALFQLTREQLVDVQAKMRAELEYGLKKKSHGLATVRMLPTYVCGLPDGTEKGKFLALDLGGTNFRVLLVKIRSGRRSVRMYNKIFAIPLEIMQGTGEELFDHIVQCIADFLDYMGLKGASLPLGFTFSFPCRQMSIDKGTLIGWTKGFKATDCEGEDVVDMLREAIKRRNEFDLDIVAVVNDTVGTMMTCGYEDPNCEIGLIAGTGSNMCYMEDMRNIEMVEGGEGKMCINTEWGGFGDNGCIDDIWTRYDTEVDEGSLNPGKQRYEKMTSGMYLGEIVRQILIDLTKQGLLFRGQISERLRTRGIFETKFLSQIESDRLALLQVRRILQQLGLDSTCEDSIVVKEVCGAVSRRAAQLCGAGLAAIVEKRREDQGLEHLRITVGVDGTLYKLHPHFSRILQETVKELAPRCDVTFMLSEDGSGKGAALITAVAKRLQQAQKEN
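System: Recombinant HKDC1 hexokinase | Amount: HKDC1 at 5 µg/mL | Reagent: Glucose with 1 mM ATP | Doses: Single 20 µM dose | Incubation: Reaction time 90 min, room temperature, protected from light | Signal: Coupled resazurin fluorescence, excitation 525 nm, emission 613 nm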
Tb hexokinase – blocks Trypanosoma brucei hexokinase 1 activity. recombinant TbHK1, G6PDH-coupled NADH A340. inhibition, % at 10 µM. 220,000 compounds, 0.11% hits. AID 1430;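 active means inhibition of 50% or more in the single-dose primary screen; inactive means inhibition below 50%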
HSF1 activator – increases HSF-1 driven luciferase reporter signal; AID 504408; NIH3T3-HGL HSF-1 luciferase reporter, MG132, 8 h; 100% = twice DMSO control signal; 300,000 compounds, 1.7% hits; activation, % at 9 µM;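 active means mean replicate activation of at least 50% with a set share of replicates each reaching 50%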
HSF1 inhib – HSF1 inhibition; NIH3T3-HGL HSE-luciferase, MG132-induced, luminescence 8 h; hits give low values; activity change, negative = inhibition, % at 7.5 µM (by protocol); 300,000 compounds, 0.77% hits;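 active means more than half of replicate wells show activity change below -50%, luminescence cut by over half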;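 further: luciferase reports HSF-1 transcriptional activity via heat shock element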
Of the large screens only hits and unclear results are named; the others gave an inactive call. The list is not random: actives were taken first. Their share in the collection is about 3.1%.

O=C(Nc1ccc2c(c1)OCO2)c1cc(-c2ccccc2Cl)on1	HSF1 activator 56.5 (no result: Hsp70 act, Tb hexokinase)
Cc1ccc2nc(NC(=O)/C=C/c3ccc4c(c3)OCO4)sc2c1	none
Cc1cccc(Oc2coc3cc(OC(=O)c4cccs4)ccc3c2=O)c1	HSF1 activator 59
COc1ccc2c(CC(=O)OCC(=O)N3CCc4ccccc43)coc2c1	none
Cc1ccc(S(=O)(=O)c2ccc([N+](=O)[O-])cn2)cc1	HSF1 inhib -84 (no result: Hsp70 act, Tb hexokinase)
CSc1cccc(NC(=S)N2CCC(N(C)C3CCCC3)CC2)c1	HSF1 inhib -72.6
CSc1ncccc1C(=O)Nc1cccc(S(=O)(=O)N2CCCCC2)c1	none (no result: HSP90 refold inh, Hsp70 act, Tb hexokinase, HSF1 activator, HSF1 inhib)
COc1cc(/C=C2/CC/C(=C/c3ccc(O)c(OC)c3)C2=O)ccc1O	none (no result: Hsp70 act)
NC(N)=NN=C1CCC(c2ccccc2)CC1 (configuration not stated)	none (no result: Hsp70 act, Tb hexokinase)
O=C1c2cccc3c(N4CCCCC4)ccc(c23)C(=O)N1CCO	HSF1 activator 109.1
COc1ccc(Nc2nc(N)nc(CCl)n2)cc1	none (no result: Hsp70 act)
COc1ccc(-c2cc(C)no2)cc1S(=O)(=O)NCCCN1CCCCCC1	none (no result: Hsp70 act, Tb hexokinase)
O=C(N/N=C/c1ccccc1F)NC12CC3CC(CC(C3)C1)C2	HSF1 activator 87 (no result: Hsp70 act, Tb hexokinase)
CCN(CC)C(=O)Cc1c(O)c2ccccc2[nH]c1=O	none (no result: Hsp70 act)
O=C(CS(=O)(=O)c1ccccc1)Nc1ccccc1Br	none (no result: HSP90 refold inh, Hsp70 act, Tb hexokinase, HSF1 activator, HSF1 inhib)
COc1cccc(/C=N/Nc2nnc(C)n2N)c1OCc1ccccc1Cl	none
CN(C)S(=O)(=O)c1ccc(C(=O)NN2C(=O)NC3(CCCCC3)C2=O)cc1	none (no result: HSP90 refold inh, Hsp70 act, Tb hexokinase, HSF1 activator, HSF1 inhib)
COc1ccc(C2=NN(C(=O)CN3CCCCC3)C(c3ccc(OC)cc3)C2)cc1 (configuration not stated)	none (no result: Hsp70 act)
O=C(c1cc2cc(F)ccc2[nH]1)N1CCN(C(=O)c2ccco2)CC1	none (no result: Hsp70 act, Tb hexokinase)
O=C(CCn1c(=O)oc2ccccc21)Nc1ccccc1	HSF1 activator 100.8
O=C1N=c2ccccc2=C1c1c(O)n(-c2cccc(F)c2)[nH]c1=O	none
C=CCN(C(=O)CNS(=O)(=O)c1ccccc1)C(C(=O)NCCOC)c1cccnc1 (configuration not stated)	none (no result: Hsp70 act, Tb hexokinase)
O=C(N/N=C/c1ccccn1)c1ccc([N+](=O)[O-])cc1	HSF1 inhib -81.3
COc1ccc(CCNc2nc(-c3ccc(F)cc3)c(CC(=O)O)s2)cc1OC	none (no result: Hsp70 act, Tb hexokinase)
Cc1cc(C)c2c(ccc3ccccc32)n1	none (no result: HSP90 refold inh, Hsp70 act, Tb hexokinase, HSF1 activator, HSF1 inhib)
COc1ccc(NC(=O)c2ccc(-c3csc(C)n3)cc2)cc1	none (no result: Hsp70 act, Tb hexokinase)
CS(=O)(=O)N(CC(=O)NCCSC1CCCCC1)c1ccc2c(c1)OCO2	HSF1 inhib -67
CCOC(=O)N1CCN(C(=O)c2ccc3oc(CCCc4ccccc4)nc3c2)CC1	HSF1 activator 61.3 (no result: Hsp70 act, Tb hexokinase)
COCCCn1c(-c2ccco2)nc2ccccc2c1=O	HSF1 inhib -68
O=C(O)c1cccc(-n2cccc2/C=C2/NC(=O)N(c3cccc(Cl)c3)C2=O)c1	none (no result: Hsp70 act)
O=C(/C=C/c1ccccc1)Nc1cccc(C(=O)O)c1	HSP90 refold inh 89, HSF1 inhib -78
CC(=O)c1c(C)[nH]c(C(=O)NCC2CCCCC2)c1C	none (no result: Hsp70 act, Tb hexokinase)
c1ccc(-c2cc(-c3ccccc3)n3ncnc3n2)cc1	none
COc1ccc(-c2[nH]ncc2CN2CCC(c3ccncc3)CC2)cc1F	none (no result: Hsp70 act)
CCCNC(=O)NC1C(NC(=O)NCCC)N(C)C(=O)N1C (configuration not stated)	HSF1 inhib -57
O=C(O)C1C2C=CC(C2)C1C(=O)Nc1ccc2c(c1)OCCO2 (configuration not stated)	HSF1 inhib -57
Cc1cccc(NC(=O)/C(C#N)=C/c2ccccc2O)n1	HSF1 activator 77 (no result: Hsp70 act, Tb hexokinase)
C=CCN1C(=O)c2cccc3c(N4CCCCC4)ccc(c23)C1=O	none
COc1cccc(C2C(C(=O)c3cc4ccccc4o3)=C(O)C(=O)N2c2cc(C)on2)c1OC (configuration not stated)	none
O=C(NC(=S)NC12CC3CC(CC(C3)C1)C2)c1ccc(F)cc1	none (no result: HSP90 refold inh, Hsp70 act, Tb hexokinase, HSF1 activator, HSF1 inhib)
OCc1ccc2c(c1)c(-c1ccc3c(c1)OCCO3)c(-c1ccccc1)n2-c1ccccc1	none (no result: HSP90 refold inh, Hsp70 act, Tb hexokinase, HSF1 activator, HSF1 inhib)
c1cncc(CN=C2Nc3ccccc3CS2)c1	none
O=C(Nc1ccc2ccccc2c1)c1ccc(Br)o1	HSF1 activator 65 (no result: Hsp70 act, Tb hexokinase)
COC(=O)c1ccccc1NC(=O)CSc1nnc(C(CO)NC(=O)c2ccccc2)n1C (configuration not stated)	HSF1 inhib -71
CCc1ccc(OC(C)C(=O)N(Cc2ccccc2)C2CCS(=O)(=O)C2)cc1 (configuration not stated)	none (no result: Hsp70 act, Tb hexokinase)
CCc1cccc(NC(=O)Nc2cccs2)c1	HSF1 activator 133
CCN(CC)CCCC(C)Nc1c2ccc(Cl)cc2nc2ccc(OC)cc12 (configuration not stated)	none (no result: HKDC1 inh, Tb hexokinase, HSF1 activator, HSF1 inhib)
CC(NCC(=O)NC(=O)NC1CCCC1)c1ccc(Cl)cc1Cl (configuration not stated)	none (no result: HSP90 refold inh, Hsp70 act, Tb hexokinase)
CCOC(=O)CSc1nnc(-c2ccccc2)c(-c2ccccc2)n1	HSF1 inhib -82 (no result: Hsp70 act, Tb hexokinase)
Cc1ccc(CN=C2Nc3ccccc3CS2)cc1	HSF1 activator 61
CCn1c(SCC(=O)N/N=C/C=C/c2ccco2)nc2ccccc21	HSF1 activator 78.5
COC/C=C/C1=CC2=CC(=O)C(C)(OC(=O)c3cnc4ccccc4n3)C(=O)C2=CN1C1CCCC1 (configuration not stated)	none (no result: HSP90 refold inh, Hsp70 act, HKDC1 inh, Tb hexokinase)
Cc1csc(NC(=O)Nc2cccc(Cl)c2)n1	HSF1 activator 55.4
CCCC[C@@H](CNC)NC[C@H](Cc1ccc(O)cc1)NCCc1ccc(OCC)cc1	HSF1 inhib -80 (no result: Hsp70 act, Tb hexokinase)
Cc1cccn2c(=O)c3cc(C(=O)NC4CCS(=O)(=O)C4)n(Cc4ccccc4)c3nc12 (configuration not stated)	none (no result: Hsp70 act, Tb hexokinase)
O=C(CSC1=N/C(=C/c2ccco2)C(=O)N1c1ccc(OC(F)F)cc1)NC1CCS(=O)(=O)C1 (configuration not stated)	HSF1 activator 64
CCn1c(SCCOc2ccc(Cl)cc2)nnc1-c1cccs1	HSF1 activator 61
N/C(=N\OC(=O)COc1ccccc1)c1cccnc1	none (no result: HSP90 refold inh, Hsp70 act, Tb hexokinase)
COc1ccccc1OCCSc1nnnn1-c1ccc(C)cc1	none (no result: HSP90 refold inh, Hsp70 act)
CC1=CC2C(C(O)CC3(C)C2CC(C)C32OCOC23COCO3)C2(C)C/C(=C\O)C(=O)C=C12 (configuration not stated)	HSF1 activator 94.3, HSF1 inhib 94.3 (no result: HSP90 refold inh, Hsp70 act, Tb hexokinase)
CCOc1ccccc1NC(=O)CCS(=O)(=O)c1cccs1	HSF1 inhib -89 (no result: Hsp70 act, Tb hexokinase)
O=C(O)CC1SC(=O)N(Cc2ccccc2)C1=O (configuration not stated)	HSF1 inhib -88.7

Assay outcomes: PubChem BioAssay, several laboratories
